Source: PubChem BioAssay
SKKanGAS inh = blocks kanamycin growth of S. pyogenes SKKanGAS strain | BacTiter-Glo, 6 h | inhibition, % at 7.5 µM | 300,000 compounds, 1.3% hits | AID 1662;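 active = mean replicate score, as percent of positive control median, at least 50; inconclusive = mean below 50 but one replicate at or above 50; inactive = mean and every replicate below 50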;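 also: strain carries kanamycin resistance gene driven by streptokinase promoter and grows in 40 µg/ml kanamycin; loss of luminescence reflects streptokinase promoter inhibition or plain growth inhibition; 0% = median of DMSO wells and 100% = positive control at its reference dose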
CSC inhib = cancer stem cell inhibition; inhibition, % at 7.5 µM; 300,000 compounds, 1.1% hits; cancer stem cell-like cells viability, luminescence; in the data active = inhibition above about 75%; inconclusive = no clear call, values can overlap the other calls; tested in HMLE shEcad cells
Rtt109 HAT inh = inhibitors of Candida albicans Rtt109/Vps75 histone acetyltransferase | purified Rtt109/Vps75, ThioGlo CoA-SH fluorescence, 4 h | inhibition, % at 34.9 µM | 330,000 compounds, 0.16% hits | AID 540336;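 active = inhibition of at least 50% in every replicate; inconclusive = best replicate reaches 50% inhibition but some replicates fall short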
Target sequence (Q5AAJ8 whole entry, looked up): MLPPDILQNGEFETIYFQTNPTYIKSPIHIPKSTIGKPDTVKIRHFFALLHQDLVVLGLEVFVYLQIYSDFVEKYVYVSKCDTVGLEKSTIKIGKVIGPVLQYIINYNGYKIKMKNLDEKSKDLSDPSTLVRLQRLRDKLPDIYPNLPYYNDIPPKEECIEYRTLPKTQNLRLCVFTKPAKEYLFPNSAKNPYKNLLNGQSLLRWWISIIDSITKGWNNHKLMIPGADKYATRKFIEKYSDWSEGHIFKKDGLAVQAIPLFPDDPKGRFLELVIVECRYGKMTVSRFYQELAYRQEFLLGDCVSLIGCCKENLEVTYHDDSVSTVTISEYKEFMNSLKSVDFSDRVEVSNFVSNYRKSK
PglD DTNB = PglD (C. jejuni) enzyme inhibition. 360,000 compounds, 0.098% hits. inhibition, % at 12.5 µM. AID 602405. purified PglD enzyme, DTNB colorimetric CoA detection; in the data active = inhibition above about 16%, passing the limit was not always enough; inconclusive = no clear call, values can overlap the other calls
FN deposition inh = fibronectin deposition inhibition | AH1F fibroblasts, Alexa488-fibronectin deposition fluorescence, overnight | inhibition, % at 12.6 µM | 350,000 compounds, 0.086% hits;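 active = mean inhibition across replicates of 30% or more, regardless of how many single replicates reach that level; inconclusive = mean under 30% yet at least half of replicates reach 30%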;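 also: positive control wells lacked labelled fibronectin entirely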
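Schedule: 1 h cell adhesion before compound, then overnight fibronectin incubation; test system: AH1F fibroblast monolayer depositing Alexa488-labelled fibronectin into matrix; quantity: 10000 AH1F cells per well; probe or stimulus: fluorescent fibronectin at 24 nM final; signal: fluorescence, ex 485 nm, em 525 nm; evaluation: percent inhibition as loss of matrix-bound fibronectin fluorescence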
PfHsp90 set2 = growth inhibition of yeast expressing Plasmodium Hsp90; inhibition, % at 9.4 µM; S. cerevisiae expressing PfHsp90, BacTiter-Glo ATP, 48 h; yeast lacking PDR1 and PDR3 efflux regulators; 310,000 compounds, 0.32% hits;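 active = every replicate shows inhibition above about 80%, whatever the replicate mean, limit read from the data; inconclusive = mean inhibition reaches the set limit but some replicate falls short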;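 also: 0% = DMSO neutral controls and 100% = 20 µM radicicol positive controls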
An asterisk follows results filed as active; ? = inconclusive; · = no result shown. An excerpt weighted towards active compounds, which were near 1.7% of everything screened.

SMILES | SKKanGAS inh | CSC inhib | Rtt109 HAT inh | PglD DTNB | FN deposition inh | PfHsp90 set2
Cc1nn(-c2ccccc2)c(C)c1/C=N/NC(=O)c1cc(-c2cccc3ccccc23)n[nH]1 | 51* | 60 | · | 1 | 7 | 38
COc1ccc(/C=C2\Sc3ccc(C(=O)NCC4CCCO4)cc3N(C)C2=O)cc1 (stereo not drawn) | 92* | 8 | 9 | 2 | -3 | -22
Clc1cccc(CN2CCc3c([nH]c4ccccc34)C2)c1 | -2 | 29 | 0 | 2 | -5 | -9
COc1cccc(/C=C(/C(=O)OCC(=O)NC2CCCC(C)C2C)c2ccccc2)c1 (stereo not drawn) | 65* | 37 | -10 | · | 1 | 1
O=C(C1CCC1)N1CC2(C1)[C@H](c1ccccc1)[C@H](CO)N2CCC(F)(F)F | · | · | · | · | 3 | ·
Cc1cccc2sc(NNC(=O)c3ccc(S(=O)(=O)N4CCc5ccccc5C4)cc3)nc12 | 59* | 103* | -2 | -8 | 5 | -41
C[C@H](CO)N1C[C@H](C)[C@@H](CN(C)Cc2ccc(C(=O)Nc3ccccc3N)cc2)Oc2ccc(NC(=O)Cn3cnnn3)cc2CC1=O | · | · | · | 0 | · | ·
Cc1ccc(-n2nnnc2SC(C(=O)c2c[nH]c3ccccc23)c2ccccc2)cc1 (stereo not drawn) | 33 | 86* | 22 | · | 6 | 3
Cc1ccc(S[C@@H](CCN2CC[C@H](C(C)(C)C)CCC2=O)c2ccccc2)cc1 | 76* | 108* | 8 | -1 | -3 | 3
COc1ccc(Nc2nc(-c3cccc([N+](=O)[O-])c3)nc3ccccc23)cc1 | 30 | 124* | 8 | -2 | 5 | -3
Cc1oc(/N=C/c2cccc3ccccc23)c(C#N)c1C | 0 | -9 | -1 | -3 | · | -36
COc1ccc(N=C2NN=C(c3c(C)[nH]c4ccccc34)CS2)cc1 | ? | 101* | ? | · | -3 | -3
COc1ccc(Cl)cc1NC(=O)CSc1nc(Nc2ccccc2)nc(N2CCOCC2)n1 | 24 | 0 | -3 | 0 | 31* | -1
C[C@H]1CN([C@@H](C)CO)C(=O)Cc2cc(NC(=O)Nc3ccc(C(F)(F)F)cc3)ccc2O[C@H]1CN(C)C(=O)Nc1ccc(F)cc1 | · | · | · | 1 | · | ·
COc1ccc(C(=O)Nc2c3c(nn2-c2ccc([N+](=O)[O-])cc2)CS(=O)(=O)C3)cc1 | 52* | -6 | 7 | 5 | -1 | 3
C[C@@H]1CN([C@@H](C)CO)C(=O)c2cc(NC(=O)Cc3ccccc3)ccc2O[C@@H]1CN(C)Cc1ccc(C(=O)O)cc1 | · | · | · | -6 | 3 | ·
Cc1ccc(S(=O)(=O)NCC[C@@H]2CC[C@@H](NC(=O)Nc3ccccc3F)[C@H](CO)O2)cc1 | · | · | · | 0 | · | ·
COc1ccccc1/C=C/c1ccc2cccc(O)c2n1 | 97* | 29 | 1 | 3 | 5 | -26
CC(=O)Nc1ccc(S(=O)(=O)Nc2nc3ccc(C)cc3s2)cc1 | 15 | 23 | 0 | 1 | · | -13
N#CCC(=O)Nc1ccc(C(=O)OC(C(=O)Nc2ccc([N+](=O)[O-])cc2Br)c2ccccc2)cc1 (stereo not drawn) | · | · | 11 | 0 | -11 | ·
COc1cccc(N=Nc2c(N)[nH]n3c(=O)cc(-c4ccccc4)nc23)c1 | 110* | -8 | 2 | 4 | · | -4
C[C@H]1CN([C@@H](C)CO)C(=O)c2c(c3ccccc3n2C)-c2ccccc2CO[C@H]1CN(C)Cc1ccncc1 | · | · | · | 0 | 8 | ·
O=C1CC(c2ccccc2)=NN1c1ccccc1 | · | · | 2 | 2 | -4 | ·
CC1=CN2C(=N)/C(=C/c3ccc([N+](=O)[O-])o3)C(=O)N=C2S1 | 15 | 3 | 0 | · | -1 | 97*
Cc1noc(C)c1NC(=O)N[C@H]1C=C[C@H](CC(=O)N2CCCCC2)O[C@@H]1CO | · | · | · | -1 | 5 | ·
SMILES | SKKanGAS inh | CSC inhib | Rtt109 HAT inh | PglD DTNB | FN deposition inh | PfHsp90 set2
C[C@H](CO)N1C[C@H](C)[C@H](CN(C)C(=O)NC2CCCCC2)Oc2ccc(NC(=O)CCC(F)(F)F)cc2CC1=O | · | · | · | 2 | -3 | ·
CCCCOc1ccc(S(=O)(=O)N2CCN(c3ccc(N4CCN(CC)CC4)nn3)CC2)cc1 | -13 | 95* | -6 | · | · | 6
Cc1cccc(C)c1OCc1cc(C(=O)N2CC3C[C@@H]4CC2C[C@H](C3)C4)no1 | 17 | 107* | 9 | -1 | 1 | 1
COc1c(OC(C)=O)ccc(/C=C/c2ccc3ccccc3n2)c1[N+](=O)[O-] | -1 | 68 | 0 | 4 | · | -9
Cc1cc(C)n2ncc(C(=O)NCc3ccc(Cl)cc3)c2n1 | 5 | -1 | 2 | 0 | 46* | -5
O=C(NNc1nc(-c2ccccc2)cs1)c1cccs1 | 22 | 21 | · | -2 | 2 | ·
Nc1ccc2c(c1)Oc1ccccc1C=C2 | 3 | 110* | 0 | · | 2 | ·
CO[C@H]1CN(C)C(=O)c2cc(NS(=O)(=O)c3ccc(Cl)cc3)ccc2OC[C@H](C)NC[C@@H]1C | · | · | · | 1 | 3 | ·
CCc1cccc2c1NC(=O)C21N2CCCC2C(C(=O)c2ccc3ccccc3c2)C12C(=O)Nc1ccccc12 (stereo not drawn) | 13 | 50 | 7 | -3 | -3 | -8
C[C@@H]1CCCCO[C@@H](CN(C)C(=O)CCCN(C)C)[C@H](C)CN([C@@H](C)CO)C(=O)c2cc(NC(=O)CCCN(C)C)ccc2O1 | · | · | · | 4 | 1 | ·
CCCNC(=O)c1ccc2c(=O)c(O)c(-c3cccc(Br)c3)[nH]c2c1 | 0 | 125* | -48 | 4 | 6 | -80
COc1ccc(Br)cc1/C=C/C(=O)Nc1ccc2ccccc2c1 | 2 | 77* | -1 | 1 | 10 | -7
COc1ccc(Br)cc1/C=N/NC(=O)c1ccc(COc2ccc3c(c2)CCC3)o1 | 7 | · | 3 | -6 | · | -34
C[C@@H]1CN([C@@H](C)CO)C(=O)c2cc(N(C)C)ccc2O[C@@H]1CN(C)Cc1ccc(C(F)(F)F)cc1 | · | · | · | -2 | -19 | ·
O=C(NCC[C@H]1CC[C@@H](NC(=O)c2cnccn2)[C@@H](CO)O1)Nc1ccc(Cl)cc1 | · | · | · | 1 | · | ·
COc1ccc(NC(=O)c2ccc(NC(=O)c3ccncc3)cc2)cc1 | 1 | -11 | -2 | 8 | 2 | -28
C[C@@H]1CCCCO[C@@H](CN(C)C(=O)c2ccccc2)[C@H](C)CN([C@H](C)CO)C(=O)c2cc(NC(=O)Nc3cccc4ccccc34)ccc2O1 | · | · | · | -4 | · | ·
CCOC(=O)C1CCCN(C2CC(=O)N(c3ccc(C(C)C)cc3)C2=O)C1 (stereo not drawn) | -8 | -8 | 12 | 7 | -19 | 44
COC(=O)C1=NN(C(=O)c2ccc(Cl)cc2)C(O)(c2ccccc2)C1 (stereo not drawn) | -24 | -4 | 2 | 0 | -3 | 28
CC(C)CC(=O)NC(=S)N(Cc1ccccc1)Cc1ccccc1 | 54* | 3 | 7 | · | -4 | -37
Nc1cccc(Oc2c(F)c(F)c(Oc3cccc(N)c3)c(F)c2F)c1 | 8 | 60 | 4 | 7 | 24 | 85*
O=C(N/N=C(\Cc1ncc[nH]1)c1ccccc1)c1ccncc1 | -3 | 79* | -1 | 1 | -2 | ·
Cc1noc(-c2ccc(Cl)cc2)c1C(=O)O/N=C(\N)c1ccc(C(C)(C)C)cc1 | 8 | 171* | 6 | · | -4 | -44
O=C(C[C@H]1C=C[C@@H](NS(=O)(=O)c2ccc(F)cc2)[C@H](CO)O1)NCc1ccc(Cl)c(Cl)c1 | · | · | · | 3 | · | ·
COCC(=O)Nc1ccc2c(c1)[C@@H]1C[C@H](CC(=O)NCc3cccnc3)O[C@H](CO)[C@@H]1O2 | · | · | · | -4 | · | ·
